Test results reported in ChEMBL document CHEMBL1151223, “Antimycotic spirostanol saponins from Solanum hispidum leaves and their structure-activity relationships” (2004).
≈ marks a conversion by molar mass, not a printed value.

Columns and labels:
[1] = system: Trichophyton mentagrophytes; experiment: Antimycotic activity against Trichophyton mentagrophytes ATCC 28185 after 72 hrs; type: functional; settings: ATCC 28185, 72 h
Outline: (§1)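 Agar dilution MIC on Sabouraud glucose agar; the filamentous fungi were maintained on potato dextrose agar at 27 °C. DMSO stocks were diluted 2-fold and added to the medium: pure compounds 400-3.125 µg/mL, extracts 10-1.25 mg/mL, references 128-1 µg/mL; final DMSO at most 2%. A hemocytometer-counted spore inoculum was loop-applied to the agar surface, and plates were incubated at 29 °C for 72 h. MIC was the lowest concentration with no visible growth; run in triplicate.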

Trichophyton rubrum = experiment: Antimycotic activity against Trichophyton rubrum ATCC 28188 after 72 hrs; type: functional; settings: ATCC 28188, 72 h; outline: as §1
Candida albicans [2] = experiment: Antimycotic activity against Candida albicans ATCC 10231 after 24 hrs; settings: ATCC 10231, 24 h
Aspergillus niger = experiment: Antimycotic activity against Aspergillus niger ATCC 10335 after 48 hrs; settings: ATCC 10335, 48 h
Candida albicans [3] = experiment: Antimycotic activity against Candida albicans ATCC 10231 after 48 hrs; type: functional

Molecule	MIC [1]	MIC (Trichophyton rubrum)	MIC (Candida albicans [2])	MIC (Aspergillus niger)	MIC (Candida albicans [3])
C[C@@H]1CC[C@@]2(OC1)O[C@H]1C[C@H]3[C@@H]4C[C@H](O[C@@H]5OC[C@@H](O)[C@H](O)[C@H]5O)[C@H]5C[C@@H](O)CC[C@]5(C)[C@H]4CC[C@]3(C)[C@H]1[C@@H]2C	100 µg/mL (≈ 177 µM)	100 µg/mL (≈ 177 µM)	200 µg/mL (≈ 354 µM)	> 400 µg/mL	–
C[C@@H]1CO[C@@]2(O[C@H]3C[C@H]4[C@@H]5C[C@H](O[C@@H]6O[C@H](C)[C@@H](O)[C@H](O[C@@H]7OC[C@@H](O)[C@H](O)[C@H]7O)[C@H]6O)[C@H]6C[C@@H](O)CC[C@]6(C)[C@H]5CC[C@]4(C)[C@H]3[C@@H]2C)[C@@H](O)C1	25 µg/mL (≈ 34.4 µM)	25 µg/mL (≈ 34.4 µM)	> 400 µg/mL	> 400 µg/mL	–
C[C@H]1CO[C@@]2(O[C@H]3C[C@H]4[C@@H]5C[C@H](O[C@@H]6O[C@H](C)[C@@H](O)[C@H](O[C@@H]7O[C@H](C)[C@@H](O)[C@H](O)[C@@H]7O)[C@H]6O)[C@H]6C[C@@H](O)CC[C@]6(C)[C@H]5CC[C@]4(C)[C@H]3[C@@H]2C)[C@@H](O)C1	200 µg/mL (≈ 270 µM)	200 µg/mL (≈ 270 µM)	200 µg/mL (≈ 270 µM)	200 µg/mL (≈ 270 µM)	–
NYSTATIN	–	–	–	–	8 µg/mL
C[C@@H]1CO[C@@]2(O[C@H]3C[C@H]4[C@@H]5C[C@H](O[C@@H]6O[C@H](C)[C@@H](O)[C@H](O[C@@H]7OC[C@@H](O)[C@H](O)[C@H]7O)[C@H]6O)[C@H]6C[C@@H](O)CC[C@]6(C)[C@H]5CC[C@]4(C)[C@H]3[C@@H]2C)[C@H](O)C1	100 µg/mL (≈ 138 µM)	100 µg/mL (≈ 138 µM)	> 400 µg/mL	> 400 µg/mL	–
C[C@@H]1CC[C@@]2(OC1)O[C@H]1C[C@H]3[C@@H]4C[C@H](O[C@@H]5O[C@H](C)[C@@H](O)[C@H](O[C@@H]6OC[C@@H](O)[C@H](O)[C@H]6O)[C@H]5O)[C@H]5C[C@@H](O)CC[C@]5(C)[C@H]4CC[C@]3(C)[C@H]1[C@@H]2C	12.5 µg/mL (≈ 17.6 µM)	12.5 µg/mL (≈ 17.6 µM)	200 µg/mL (≈ 281 µM)	100 µg/mL (≈ 141 µM)	–
Clc1ccc(COC(Cn2ccnc2)c2ccc(Cl)cc2Cl)c(Cl)c1 (stereo not given) [MICONAZOLE]	4 µg/mL (≈ 9.61 µM)	4 µg/mL (≈ 9.61 µM)	–	8 µg/mL (≈ 19.2 µM)	–
C[C@@H]1CC[C@@]2(OC1)O[C@H]1C[C@H]3[C@@H]4C[C@H](O[C@@H]5O[C@H](C)[C@@H](O)[C@H](O)[C@H]5O)[C@H]5C[C@@H](O)CC[C@]5(C)[C@H]4CC[C@]3(C)[C@H]1[C@@H]2C	25 µg/mL (≈ 43.2 µM)	50 µg/mL (≈ 86.4 µM)	200 µg/mL (≈ 346 µM)	> 400 µg/mL	–
C[C@@H]1CC[C@@]2(OC1)O[C@H]1C[C@H]3[C@@H]4C[C@H](O[C@@H]5O[C@H](C)[C@@H](O)[C@H](O[C@@H]6O[C@H](C)[C@@H](O)[C@H](O)[C@@H]6O)[C@H]5O)[C@H]5C[C@@H](O)CC[C@]5(C)[C@H]4CC[C@]3(C)[C@H]1[C@@H]2C	200 µg/mL (≈ 276 µM)	50 µg/mL (≈ 69 µM)	200 µg/mL (≈ 276 µM)	400 µg/mL (≈ 552 µM)	–
C[C@H]1CC[C@@]2(OC1)O[C@H]1C[C@H]3[C@@H]4C[C@H](O[C@@H]5O[C@H](C)[C@@H](O)[C@H](O[C@@H]6OC[C@@H](O)[C@H](O)[C@H]6O)[C@H]5O)[C@H]5C[C@@H](O)CC[C@]5(C)[C@H]4CC[C@]3(C)[C@H]1[C@@H]2C	25 µg/mL (≈ 35.2 µM)	25 µg/mL (≈ 35.2 µM)	> 400 µg/mL	> 400 µg/mL	–
C[C@H]1CC[C@@]2(OC1)O[C@H]1C[C@H]3[C@@H]4C[C@H](O[C@@H]5O[C@H](C)[C@@H](O)[C@H](O)[C@H]5O)[C@H]5C[C@@H](O)CC[C@]5(C)[C@H]4CC[C@]3(C)[C@H]1[C@@H]2C	25 µg/mL (≈ 43.2 µM)	50 µg/mL (≈ 86.4 µM)	> 400 µg/mL	> 400 µg/mL	–
